Data taken from ChEMBL document CHEMBL5661984, “Allosteric ligands for the pharmacologically dark receptors GPR68 and GPR65” (Nature, 2015).
Blank lines part the entries; values can stand above or below the compound they belong to. Calls of active or inactive are those of the source. The rule behind the calls is not given here.

Columns and labels:
[1] = biological target: T1, G-protein coupled receptor 65 (Homo sapiens, UniProt Q8IYL9); assay: Antagonist activity against GPR65 (unknown origin) transfected in human HEK293T cells incubated for 15 mins by luminescence counter analysis relative to control; type: functional, cell-based
Summary of the method: (§1)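 GloSensor split-luciferase cAMP assay. HEK293-T cells transiently co-transfected with GPR65 (wild type or the D153A, R187L, F242A or Y272A mutant) and GloSensor 7A reporter. Cells plated in DMEM with 1% dialyzed FBS for at least 6 h, then loaded with luciferin (4 mM, in drug buffer pH 8.4) for 90 min at 37°C. Compounds added at set pH in HBSS with 10 mM HEPES/10 mM MES, with TAPS for higher pH. Luminescence read after about 20 min at room temperature. Data normalized to buffer basal and fitted to a 4-parameter logistic.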

HEK293T [2] = assay: Antagonist activity against GPR65 R187L mutant (unknown origin) transfected in human HEK293T cells incubated for 15 mins by luminescence counter analysis; type: cell-based; conditions: filed as antagonist; summary of the method: as §1
HEK293T [3] = assay: Antagonist activity against GPR65 F242A mutant (unknown origin) transfected in human HEK293T cells incubated for 15 mins by luminescence counter analysis; type: cell-based; conditions: filed as antagonist; summary of the method: as §1
[4] = biological target: T1, G-protein coupled receptor 65; assay: Agonist activity against GPR65 (unknown origin) transfected in human HEK293T cells incubated for 15 mins by luminescence counter analysis; type: functional, cell-based; conditions: filed as agonist; summary of the method: as §1
HEK293T [5] = assay: Antagonist activity against GPR65 Y272A mutant (unknown origin) transfected in human HEK293T cells incubated for 15 mins by luminescence counter analysis; type: cell-based; conditions: filed as antagonist; summary of the method: as §1
[6] = Antagonist activity against GPR65 D153A mutant (unknown origin) transfected in human HEK293T cells incubated for 15 mins by luminescence counter analysis relative to control; conditions: HEK-293T, 0.25 h, condition central nervous system disease; summary of the method: as §1
[7] = biological target: T1, G-protein coupled receptor 65; assay: Antagonist activity against GPR65 (unknown origin) transfected in human HEK293T cells incubated for 15 mins by luminescence counter analysis; type: functional, cell-based; summary of the method: as §1
[8] = Antagonist activity against GPR65 D153A mutant (unknown origin) transfected in human HEK293T cells incubated for 15 mins by luminescence counter analysis; type: cell-based; conditions: HEK-293T, 0.25 h; summary of the method: as §1
[9] = biological target: T1, G-protein coupled receptor 65; assay: Antagonist activity against GPR65 (unknown origin) transfected in human HEK293T cells incubated for 15 mins in presence of BTB09089 by luminescence counter analysis; type: functional, cell-based; conditions: filed as antagonist; summary of the method: as §1
[10] = Positive allosteric modulator activity at GPR68 E160Q mutant transfected in human HEK293T cells assessed as proton-mediated calcium release at 10 uM incubated for 10 mins by Fluo-4 Direct calcium dye based FLIPR assay (reference value: 1.25 +/- 0.01 %); conditions: HEK-293T, condition central nervous system disease
[11] = Positive allosteric modulator activity at GPR68 E160K mutant transfected in human HEK293T cells assessed as proton-mediated calcium release at 10 uM incubated for 10 mins by Fluo-4 Direct calcium dye based FLIPR assay (reference value: 1.38 +/- 0.01 %); conditions: HEK-293T, condition central nervous system disease
[12] = biological target: T2, G-protein coupled receptor 68 (Homo sapiens, UniProt Q15743); assay: Positive allosteric modulator activity at GPR68 expressed in human HEK293T cells assessed as cAMP production in presence of H+ proton by Split-luciferase based luminescence counter analysis (reference value: 6.53 to 6.72); type: functional, cell-based
[13] = biological target: T2, G-protein coupled receptor 68; assay: Positive allosteric modulator activity at GPR68 expressed in human HEK293T cells assessed as cAMP production in presence of H+ proton by Split-luciferase based luminescence counter analysis (reference value: 26.4 to 43.8 %); type: functional, cell-based; conditions: filed as positive allosteric modulator
Summary of the method: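 Proton concentration-response of GPR68 (wild type or E160A/K/Q, R189L/M, H269F mutants) in transiently transfected HEK293-T cells. Read-out: GloSensor cAMP, with luciferin loading 90 min at 37°C at pH 8.4. Run with and without increasing modulator concentrations; 20 min at room temperature before luminescence. Proton KA fixed to the proton EC50 without modulator. KB, τA, α, β fitted globally with an operational allosteric model. n=4.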

[14] = Positive allosteric modulator activity at GPR68 R189M mutant transfected in human HEK293T cells assessed as proton-mediated calcium release at 10 uM incubated for 10 mins by Fluo-4 Direct calcium dye based FLIPR assay (reference value: 1.43 +/- 0.01 %); conditions: HEK-293T, condition central nervous system disease
[15] = Positive allosteric modulator activity at GPR68 R189L mutant transfected in human HEK293T cells assessed as proton-mediated calcium release at 10 uM incubated for 10 mins by Fluo-4 Direct calcium dye based FLIPR assay (reference value: 6.85 +/- 0.02); type: cell-based; conditions: HEK-293T
[16] = Positive allosteric modulator activity at GPR68 R189L mutant transfected in human HEK293T cells assessed as proton-mediated calcium release at 10 uM incubated for 10 mins by Fluo-4 Direct calcium dye based FLIPR assay (reference value: 1.42 +/- 0.01 %); conditions: HEK-293T, condition central nervous system disease
[17] = Positive allosteric modulator activity at GPR68 H269F mutant transfected in human HEK293T cells assessed as proton-mediated calcium release at 10 uM incubated for 10 mins by Fluo-4 Direct calcium dye based FLIPR assay (reference value: 6.44 +/- 0.02); type: cell-based; conditions: HEK-293T
[18] = Positive allosteric modulator activity at GPR68 E160Q mutant transfected in human HEK293T cells assessed as proton-mediated calcium release at 10 uM incubated for 10 mins by Fluo-4 Direct calcium dye based FLIPR assay (reference value: 6.86 +/- 0.04); type: cell-based; conditions: HEK-293T
[19] = biological target: T2, G-protein coupled receptor 68; assay: Positive allosteric modulator activity at GPR68 expressed in human HEK293T cells assessed as proton-mediated calcium release at 10 uM incubated for 10 mins by Fluo-4 Direct calcium dye based FLIPR assay (reference value: 1.30 %); type: functional, cell-based
[20] = Positive allosteric modulator activity at GPR68 H269F mutant transfected in human HEK293T cells assessed as proton-mediated calcium release at 10 uM incubated for 10 mins by Fluo-4 Direct calcium dye based FLIPR assay (reference value: 1.57 +/- 0.01 %); conditions: HEK-293T, condition central nervous system disease
[21] = Positive allosteric modulator activity at GPR68 R189M mutant transfected in human HEK293T cells assessed as proton-mediated calcium release at 10 uM incubated for 10 mins by Fluo-4 Direct calcium dye based FLIPR assay (reference value: 6.77 +/- 0.01); type: cell-based; conditions: HEK-293T
[22] = Positive allosteric modulator activity at GPR68 E160K mutant transfected in human HEK293T cells assessed as proton-mediated calcium release at 10 uM incubated for 10 mins by Fluo-4 Direct calcium dye based FLIPR assay (reference value: 6.79 +/- 0.02); type: cell-based; conditions: HEK-293T

T2 sequence (Q15743 whole entry): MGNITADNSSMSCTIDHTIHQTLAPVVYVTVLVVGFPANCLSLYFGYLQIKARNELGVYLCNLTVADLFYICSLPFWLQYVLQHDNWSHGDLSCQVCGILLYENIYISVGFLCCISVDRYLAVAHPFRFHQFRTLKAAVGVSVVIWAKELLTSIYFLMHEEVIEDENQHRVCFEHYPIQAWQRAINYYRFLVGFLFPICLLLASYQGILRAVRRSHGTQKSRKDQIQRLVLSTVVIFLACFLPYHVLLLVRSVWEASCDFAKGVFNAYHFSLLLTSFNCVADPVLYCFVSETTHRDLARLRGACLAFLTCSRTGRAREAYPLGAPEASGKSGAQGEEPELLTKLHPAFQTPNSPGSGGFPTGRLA
T1 sequence (Q8IYL9 whole entry): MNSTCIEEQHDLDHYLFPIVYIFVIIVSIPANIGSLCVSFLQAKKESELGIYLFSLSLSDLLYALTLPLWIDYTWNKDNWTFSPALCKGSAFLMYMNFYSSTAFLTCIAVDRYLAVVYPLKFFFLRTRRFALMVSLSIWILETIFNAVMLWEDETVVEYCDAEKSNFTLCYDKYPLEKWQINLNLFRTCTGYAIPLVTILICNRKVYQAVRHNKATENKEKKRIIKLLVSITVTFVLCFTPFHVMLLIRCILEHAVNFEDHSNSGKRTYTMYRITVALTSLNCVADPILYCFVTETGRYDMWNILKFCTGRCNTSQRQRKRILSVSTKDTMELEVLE

Emax [1]: 7.6% | Activity [4]: Active | EC50 [7]: 7760 nM
SMILES: CN1N=C(SCc2ccc(Cl)cc2Cl)Sc2c1cnn(C)c2=O
Activity (HEK293T [2]): Active | Activity (HEK293T [3]): Active | Activity (HEK293T [5]): Active | Emax [6]: 8.1% | EC50 [8]: 1290 nM

Activity [9]: Active | Activity ([7]; filed as antagonist): Active
SMILES: Cc1nc(-c2ncccn2)sc1C(=O)O[C@@H](c1ccccc1)c1ccncc1

EC50 [12]: 110 nM | Emax [13]: 70.7% | EC50 [15]: 105 nM | EC50 [17]: 324 nM | EC50 [18]: 102 nM | Emax [19]: 1.24% | EC50 [21]: 141 nM | EC50 [22]: 141 nM
SMILES: Nc1nc(NCc2ccccc2)nc(-c2cc(F)cc(F)c2)n1
Emax at 10 µM [10]: 1.11% | Emax at 10 µM [11]: 1.38% | Emax at 10 µM [14]: 1.41% | Emax at 10 µM [16]: 1.49% | Emax at 10 µM [20]: 1.63%
